# In ChEMBL document CHEMBL4428039, “Anticancer properties of new synthetic hybrid molecules combining naphtho[2,3-b]furan-4,9-dione or benzo[f]indole-4,9-dione motif with phosphonate subunit” (Eur J Med Chem, 2016):
# The source made the active and inactive calls. No cut-off for these calls is given here.
# Key:
# [1] = test system: HL-60; assay: Induction of ROS generation in human HL60 cells at 7.27 +/- 0.08 uM after 24 hrs by Cellrox Green staining based flow cytometry relative to control; assay type: functional
# [2] = test system: HL-60; assay: Induction of transmembrane potential depolarization in human HL60 cells at 7.27 +/- 0.08 uM after 24 hrs by JC-10 staining based flow cytometry (reference value: 15.9%); assay type: functional
# [3] = test system: MCF7; assay: Cytotoxicity against human MCF7 cells assessed as inhibition of metabolic activity after 24 hrs by MTT assay; assay type: functional, cell-based; settings: MCF7, 24 h
# How it was run: (§1)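 MTT assay on HL-60 or MCF-7 cells seeded and grown 24 h, then treated 24 h over 10^-7 to 10^-3 M (final DMSO <0.1%). MTT (5 mg/mL in PBS) added for 2 h. Formazan dissolved in DMSO and read at 560 nm against untreated cells. IC50 derived from concentration–response curves of ≥3 experiments.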
# [4] = test system: MCF7; assay: Induction of apoptosis in human MCF7 cells assessed as necrotic cells at 3.4 +/- 0.15 uM after 24 hrs by Annexin V-APC/propidium iodide staining based flow cytometry (reference value: 1.9%); assay type: functional
# [5] = test system: HL-60; assay: Cytotoxicity against human HL60 cells assessed as inhibition of metabolic activity after 48 hrs by MTT assay; assay type: functional, cell-based; settings: HL-60, 48 h
# How it was run: (§2)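 Exponentially growing cells seeded in 96-well plates and grown 24 h. Compounds in DMSO, diluted in medium (final DMSO <0.1%), added at 10^-7 to 10^-3 M for 48 h. MTT (5 mg/mL in PBS) then added for 2 h. Formazan dissolved in DMSO and read at 560 nm against untreated cells. IC50 taken from concentration–response curves; mean ± SD of ≥3 experiments.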
# [6] = test system: HL-60; assay: Cell cycle arrest in human HL60 cells assessed as accumulation at G2/M phase at 7.27 +/- 0.08 uM after 24 hrs by DAPI staining based flow cytometry (reference value: 31.2%); assay type: functional
# [7] = test system: HL-60; assay: Induction of apoptosis in human HL60 cells assessed as early apoptotic cells at 7.27 +/- 0.08 uM after 24 hrs by Annexin V-APC/propidium iodide staining based flow cytometry (reference value: 3.4%); assay type: functional
# [8] = Selectivity index, ratio of IC50 for human MCF10A cells to IC50 for human MCF7 cells; assay type: toxicity; settings: MCF10A cells versus MCF7 cells, read-out: Ratio IC50
# [9] = test system: MCF7; assay: Induction of apoptosis in human MCF7 cells assessed as early apoptotic cells at 3.4 +/- 0.15 uM after 24 hrs by Annexin V-APC/propidium iodide staining based flow cytometry (reference value: 5.9%); assay type: functional
# [10] = test system: MCF7; assay: Induction of apoptosis in human MCF7 cells assessed as viable cells at 3.4 +/- 0.15 uM after 24 hrs by Annexin V-APC/propidium iodide staining based flow cytometry (reference value: 86.1%); assay type: functional
# [11] = test system: NALM-6; assay: Cytotoxicity against human NALM6 cells assessed as inhibition of metabolic activity after 48 hrs by MTT assay; assay type: functional, cell-based; settings: NALM-6, 48 h; how it was run: as §2
# [12] = test system: MCF7; assay: Cell cycle arrest in human MCF7 cells assessed as accumulation at G0/G1 phase at 3.4 +/- 0.15 uM after 24 hrs by DAPI staining based flow cytometry (reference value: 55%); assay type: functional
# [13] = test system: HL-60; assay: Induction of apoptosis in human HL60 cells assessed as late apoptotic cells at 7.27 +/- 0.08 uM after 24 hrs by Annexin V-APC/propidium iodide staining based flow cytometry (reference value: 2.7%); assay type: functional
# [14] = test system: HL-60; assay: Cell cycle arrest in human HL60 cells assessed as accumulation at subG0/G1 phase at 7.27 +/- 0.08 uM after 24 hrs by DAPI staining based flow cytometry (reference value: 3.1%); assay type: functional
# [15] = test system: MCF7; assay: Inhibition of cell proliferation in human MCF7 cells assessed as reduction in BrdU incorporation at 3.4 +/- 0.15 uM after 24 hrs by DAPI staining based flow cytometry relative to control; assay type: functional
# [16] = test system: MCF7; assay: Cytotoxicity against human MCF7 cells assessed as inhibition of metabolic activity after 48 hrs by MTT assay; assay type: functional, cell-based; settings: MCF7, 48 h; how it was run: as §2
# [17] = test system: MCF7; assay: Induction of transmembrane potential depolarization in human MCF7 cells at 3.4 +/- 0.15 uM after 24 hrs by JC-10 staining based flow cytometry (reference value: 18.2%); assay type: functional
# [18] = test system: HL-60; assay: Inhibition of cell proliferation in human HL60 cells assessed as reduction in BrdU incorporation at 7.27 +/- 0.08 uM after 24 hrs by DAPI staining based flow cytometry relative to control; assay type: functional
# [19] = test system: HL-60; assay: Cell cycle arrest in human HL60 cells assessed as accumulation at G0/G1 phase at 7.27 +/- 0.08 uM after 24 hrs by DAPI staining based flow cytometry (reference value: 39.5%); assay type: functional
# [20] = test system: MCF-10A; assay: Cytotoxicity against human MCF10A cells assessed as inhibition of metabolic activity after 48 hrs by MTT assay; assay type: ADME, cell-based; how it was run: as §2
# [21] = test system: MCF7; assay: Induction of DNA damage in human MCF7 cells assessed as increase in H2AX phosphorylation at S139 residue at 3.4 +/- 0.15 uM after 24 hrs by DAPI staining based flow cytometry relative to control; assay type: functional
# [22] = test system: HL-60; assay: Cytotoxicity against human HL60 cells assessed as inhibition of metabolic activity after 24 hrs by MTT assay; assay type: functional, cell-based; settings: HL-60, 24 h; how it was run: as §1
# [23] = test system: HL-60; assay: Cell cycle arrest in human HL60 cells assessed as accumulation at S phase at 7.27 +/- 0.08 uM after 24 hrs by DAPI staining based flow cytometry (reference value: 26.1%); assay type: functional
# [24] = test system: MCF7; assay: Induction of apoptosis in human MCF7 cells assessed as increase in cleaved PARP positive cells at 3.4 +/- 0.15 uM after 24 hrs by DAPI staining based flow cytometry relative to control; assay type: functional, cell-based
# [25] = test system: HL-60; assay: Induction of apoptosis in human HL60 cells assessed as necrotic cells at 7.27 +/- 0.08 uM after 24 hrs by Annexin V-APC/propidium iodide staining based flow cytometry (reference value: 0.1%); assay type: functional
# [26] = test system: HL-60; assay: Induction of apoptosis in human HL60 cells assessed as increase in cleaved PARP positive cells at 7.27 +/- 0.08 uM after 24 hrs by DAPI staining based flow cytometry (reference value: 1.2 +/- 0.2%); assay type: functional
# [27] = test system: HL-60; assay: Induction of DNA damage in human HL60 cells assessed as increase in H2AX phosphorylation at S139 residue at 7.27 +/- 0.08 uM after 24 hrs by DAPI staining based flow cytometry relative to control; assay type: functional
# [28] = test system: MCF7; assay: Induction of ROS generation in human MCF7 cells at 3.4 +/- 0.15 uM after 24 hrs by Cellrox Green staining based flow cytometry relative to control; assay type: functional
# [29] = test system: MCF7; assay: Cell cycle arrest in human MCF7 cells assessed as accumulation at G2/M phase at 3.4 +/- 0.15 uM after 24 hrs by DAPI staining based flow cytometry (reference value: 23%); assay type: functional
# [30] = test system: HUVEC; assay: Cytotoxicity against HUVEC assessed as inhibition of metabolic activity after 48 hrs by MTT assay; assay type: ADME, cell-based; settings: Homo sapiens; how it was run: as §2
# [31] = test system: MCF7; assay: Cell cycle arrest in human MCF7 cells assessed as accumulation at S phase at 3.4 +/- 0.15 uM after 24 hrs by DAPI staining based flow cytometry (reference value: 22%); assay type: functional
# [32] = test system: MCF7; assay: Induction of apoptosis in human MCF7 cells assessed as late apoptotic cells at 3.4 +/- 0.15 uM after 24 hrs by Annexin V-APC/propidium iodide staining based flow cytometry (reference value: 6.1%); assay type: functional
# [33] = test system: HL-60; assay: Induction of ROS generation in human HL60 cells at 200 uM after 1 hr by Cellrox Green staining based flow cytometry; assay type: functional, cell-based
# How it was run: (§3)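 Positive-control ROS measurement in HL-60 and MCF-7 cells: menadione 200 µM for 1 h. Cells then stained with 5 µM CellROX Green for 30 min at 37 °C and analysed by flow cytometry. 3–4 independent experiments in triplicate, mean ± SEM.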
# [34] = test system: MCF7; assay: Induction of ROS generation in human MCF7 cells at 200 uM after 1 hr by Cellrox Green staining based flow cytometry; assay type: functional, cell-based; how it was run: as §3
smiles,measurement,setting,value
CCOP(=O)(OCC)c1c(-c2ccccc2Cl)oc2c1C(=O)c1ccccc1C2=O,fold change (FC),[1],10
same,Activity,[2],44%
same,IC50,[3],3.4 µM
same,Activity,[4],5.6%
same,IC50,[5],6.35 µM
same,Activity,[6],26.1%
same,Activity,[7],4.8%
same,selectivity ratio,[8],4
same,Activity,[9],3%
same,Activity,[10],72.4%
same,IC50,[11],5.07 µM
same,Activity,[12],62%
same,Activity,[13],27.8%
same,Activity,[14],8.2%
same,inhibition (INH),[15],34%
same,IC50,[16],2.34 µM
same,Activity,[17],50 - 50.1%
same,inhibition (INH),[18],91%
same,Activity,[19],33.5%
same,IC50,[20],10 µM
same,Activity,[21],11.03%
same,IC50,[22],7.27 µM
same,Activity,[23],36.1%
same,Activity,[24],inactive
same,Activity,[25],2.7%
same,Activity,[26],<=82.8%
same,Activity,[27],40.7%
same,fold change (FC),[28],10
same,Activity,[29],16.4%
same,IC50,[30],3.73 µM
same,Activity,[31],22.4%
same,Activity,[32],19%
CCOP(=O)(OCC)c1c(-c2cc(F)c(Cl)nc2Cl)oc2c1C(=O)c1ccccc1C2=O,IC50,[5],5.94 µM
same,selectivity ratio,[8],4
same,IC50,[11],5.32 µM
same,IC50,[16],2.85 µM
same,IC50,[20],9.79 µM
same,IC50,[30],4.85 µM
CCOP(=O)(OCC)c1c(-c2cccnc2Cl)oc2c1C(=O)c1ccccc1C2=O,IC50,[5],8.66 µM
same,IC50,[11],6.65 µM
same,IC50,[16],2.55 µM
CCCCCCn1c(O)c(P(=O)(OCC)OCC)c2c1C(=O)c1ccccc1C2=O,IC50,[5],30.7 µM
same,IC50,[11],44.3 µM
same,IC50,[16],19.5 µM
CCOP(=O)(OCC)c1c2c(n(C3CC3)c1O)C(=O)c1ccccc1C2=O,IC50,[5],65 µM
same,IC50,[11],51.3 µM
same,IC50,[16],102 µM
CCOP(=O)(OCC)c1c2c(n(Cc3ccccc3Cl)c1O)C(=O)c1ccccc1C2=O,IC50,[5],42.4 µM
same,IC50,[11],60.1 µM
same,IC50,[16],65 µM
CCOP(=O)(OCC)c1c2c(n(C)c1O)C(=O)c1ccccc1C2=O,IC50,[5],59.7 µM
same,IC50,[11],61.7 µM
same,IC50,[16],50 µM
COc1cccc2c1C(=O)c1c(O)c3c(c(O)c1C2=O)C[C@@](O)(C(=O)CO)C[C@@H]3O[C@H]1C[C@H](N)[C@H](O)[C@H](C)O1 [DOXORUBICIN],IC50,[5],0.11 µM
same,IC50,[20],1.2 µM
same,IC50,[30],1.4 µM
CC1=CC(=O)c2ccccc2C1=O,Activity,[33],Active
same,Activity,[34],Active
CCOP(=O)(O)c1c(-c2ccccc2Cl)oc2c1C(=O)c1ccccc1C2=O,IC50,[5],487 µM
same,IC50,[11],479 µM
same,IC50,[16],150 µM
CCOP(=O)(OCC)c1c(C)oc2c1C(=O)c1ccccc1C2=O,IC50,[5],8.13 µM
same,IC50,[11],5.85 µM
same,IC50,[16],5.7 µM
CCCn1c(O)c(P(=O)(OCC)OCC)c2c1C(=O)c1ccccc1C2=O,IC50,[5],56.2 µM
same,IC50,[11],60 µM
same,IC50,[16],43.9 µM
CCOP(=O)(OCC)c1c(-c2ccccc2)oc2c1C(=O)c1ccccc1C2=O,IC50,[5],6.01 µM
same,IC50,[11],6.06 µM
same,IC50,[16],2.4 µM
CCOP(=O)(OCC)c1c(-c2ccc(Cl)cc2Cl)oc2c1C(=O)c1ccccc1C2=O,IC50,[5],5.44 µM
same,selectivity ratio,[8],4
same,IC50,[11],4.82 µM
same,IC50,[16],2.9 µM
same,IC50,[20],11.3 µM
same,IC50,[30],4.06 µM
